According to ChEMBL document CHEMBL1126589, “Substituted 3-(phenylmethyl)-1H-indole-5-carboxamides and 1-(phenylmethyl)indole-6-carboxamides as potent, selective, orally active antagonists of the peptidoleukotrienes” (J Med Chem, 1993):

Key:
[1] = biological target: T1, Cysteinyl leukotriene receptor 1 (Cavia porcellus, UniProt Q2NNR5); test: Binding affinity to the leukotriene receptor (LTD4) from guinea pig lung parenchymal membranes assayed using [3H]LTD4 as radioligand; format: tissue-based, Lung parenchyma
T1 sequence (Q2NNR5 whole entry): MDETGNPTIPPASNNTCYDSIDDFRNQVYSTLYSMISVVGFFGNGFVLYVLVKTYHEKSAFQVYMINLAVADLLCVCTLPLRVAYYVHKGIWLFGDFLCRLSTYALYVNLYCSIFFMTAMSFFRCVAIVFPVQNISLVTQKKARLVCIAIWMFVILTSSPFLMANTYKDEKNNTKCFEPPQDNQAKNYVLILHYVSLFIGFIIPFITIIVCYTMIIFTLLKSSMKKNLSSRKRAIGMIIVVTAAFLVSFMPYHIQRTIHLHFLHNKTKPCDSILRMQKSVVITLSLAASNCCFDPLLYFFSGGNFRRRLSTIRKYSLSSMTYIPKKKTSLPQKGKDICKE
How it was run: (§1)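 Displacement of [3H]LTD4 from guinea pig lung parenchymal membranes; Ki is the mean of two experiments run in duplicate with separate batches, reported as pKi (-log Ki).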

[2] = biological target: T2, Cysteinyl leukotriene receptor 1 (Cavia porcellus) (UniProt Q2NNR5); test: Binding affinity against leukotriene receptor (LTE4) from guinea pig tracheal spirals; format: tissue-based
T2 sequence (whole entry): T1 sequence (Q2NNR5 whole entry)
How it was run: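 Functional antagonism in isolated guinea pig tracheal spirals contracted with LTE4 as agonist; KB derived from concentration-response curves, n = number of curves.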

Cavia porcellus [3] = test: Effective dose against LTD4-induced bronchoconstriction in guinea pig after intravenous administration; format: functional
How it was run: (§2)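 Conscious guinea pigs challenged with LTD4 ("dyspnea" model) after oral or intravenous dosing; percent protection from LTD4-induced dyspnea plotted against dose to derive ED50; po/iv ratio taken from the oral and intravenous ED50 values.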

[4] = ED50 ratio of LTD4 peroral administration / LTD4 intravenous administration; format: functional; how it was run: as §2
[5] = biological target: T1, Cysteinyl leukotriene receptor 1; test: Binding affinity against leukotriene receptor (LTD4) from guinea pig lung parenchymal membranes using [3H]LTD4 as radio ligand; format: tissue-based, Lung parenchyma; how it was run: as §1
Cavia porcellus [6] = test: Effective dose against LTD4-induced bronchoconstriction in guinea pig after peroral administration; format: functional; conditions: po; how it was run: as §2
Rattus norvegicus [7] = test: Integrated area under the blood concentration vs time curve for the period 0-24 hr postdose of 1 mg/kg in rat; format: ADME, organism-based; parameters: time < 24 hr, dose 1 mg/kg; conditions: in vivo
[8] = Maximum concentration in whole blood recorded in the period 0-24 hr postdose of 1 mg/kg in rat; format: ADME, organism-based; parameters: dose 1 mg/kg
Rattus norvegicus [9] = test: Maximum concentration in whole blood recorded in the period 0-24 hr postdose of 1 mg/kg in rat (normalized to a 1 mg/kg dose); format: ADME, organism-based; parameters: dose 1 mg/kg; conditions: in vivo
How it was run: (§3)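 Sprague-Dawley rats, fasted overnight, cannulated in carotid artery and/or jugular vein at least 20 h before dosing. Oral doses 1 or 2.5 mg/kg, iv 2.5 mg/kg via jugular cannula, in polyethylene glycol/phosphate buffered saline. Unchanged compound in whole blood measured by HPLC over 0–24 h; AUC by trapezoidal rule; values also normalized to 1.0 mg/kg.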

Rattus norvegicus [10] = test: Integrated area under the blood concentration vs time curve for the period 0-24 hr postdose of 1 mg/kg (normalized to a 1 mg/kg dose) in rat; format: ADME, organism-based; parameters: dose 1 mg/kg, time < 24 hr; conditions: in vivo; how it was run: as §3
[11] = Maximum concentration in whole blood recorded in the period 0-24 hr postdose of 2.5 mg/kg in rat (normalized to a 1 mg/kg dose); format: ADME, organism-based; parameters: dose 2.5 mg/kg; conditions: in vivo; how it was run: as §3
[12] = Bioavailability was determined in GP; format: ADME, organism-based, Cavia porcellus; conditions: guinea pig, in vivo
How it was run: (§4)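 Guinea pigs, fasted overnight and cannulated at least 20 h beforehand, given 5 mg/kg orally and intravenously (jugular cannula) in polyethylene glycol/phosphate buffered saline.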

[13] = Integrated area under the blood concentration vs time curve for the period 0-24 hr postdose of 5.0 mg/kg (normalized to a 1 mg/kg dose) GP; format: ADME, organism-based; parameters: dose 5 mg/kg, time < 24 hr; conditions: guinea pig, in vivo; how it was run: as §4
[14] = Maximum concentration in whole blood recorded in the period 0-24 hr postdose of 5.0 mg/kg GP (normalized to a 1 mg/kg dose); format: ADME, organism-based; parameters: dose 5 mg/kg; conditions: guinea pig, in vivo; how it was run: as §4
[15] = Bioavailability in rat; format: ADME, organism-based; conditions: in vivo; how it was run: as §3
Rattus norvegicus [16] = test: Integrated area under the blood concentration vs time curve for the period 0-24 hr postdose of 2.5 mg/kg (normalized to a 1 mg/kg dose) in rat; format: ADME, organism-based; parameters: dose 2.5 mg/kg, time < 24 hr; conditions: in vivo; how it was run: as §3

| SMILES | Ki [1] [nM] | pKB [2] | Ki [5] [nM] | ED50 (Cavia porcellus [3]) [µmol/kg] | ED50 (Cavia porcellus [6]) [µmol/kg] | other results |
| --- | --- | --- | --- | --- | --- | --- |
| CCC(CC)CNC(=O)c1ccc2c(CC3CCCCC3)cn(Cc3ccc(C(=O)NS(=O)(=O)c4ccccc4C)cc3OC)c2c1 |  |  | 2.51 |  |  |  |
| CCC(CC)CNC(=O)c1ccc2c(c1)c(Cc1ccc(C(=O)NS(=O)(=O)c3ccccc3Br)cc1OC)cn2C |  | 9.1 | 3.98 | 0.84 | 21.4 | Ratio [4]: 25 |
| CCCc1cn(Cc2ccc(C(=O)NS(=O)(=O)c3ccccc3C)cc2OC)c2cc(C(=O)NCC(CC)CC)ccc12 |  | 8.8 | 1.26 |  |  |  |
| CCCn1cc(Cc2ccc(C(=O)NS(=O)(=O)c3ccccc3)cc2OC)c2cc(C(=O)NCC(C)C)ccc21 |  | 7.6 | 7.94 |  |  |  |
| CCC(CC)CNC(=O)c1ccc2c(c1)c(Cc1ccc(C(=O)NS(=O)(=O)c3ccccc3Cl)cc1OC)cn2C |  |  | 6.31 |  |  |  |
| CCC(CC)CNC(=O)c1ccc2c(CCc3ccccc3)cn(Cc3ccc(C(=O)NS(=O)(=O)c4ccccc4C)cc3OC)c2c1 |  |  | 25.1 |  |  |  |
| CCCn1cc(Cc2ccc(C(=O)NS(=O)(=O)c3ccccc3)cc2OC)c2cc(C(=O)NCC(CC)CC)ccc21 |  | 7.7 | 3.98 |  |  |  |
| CCC(CC)CNC(=O)c1ccc2c(CC(C)C)cn(Cc3ccc(C(=O)NS(=O)(=O)c4ccccc4C)cc3OC)c2c1 |  | 8.2 | 6.31 |  |  |  |
| CCC(CC)CNC(=O)c1ccc2c(CC3CCCC3)cn(Cc3ccc(C(=O)NS(=O)(=O)c4ccccc4C)cc3OC)c2c1 |  |  | 1 |  |  |  |
| CCCCCC(C)CNC(=O)c1ccc2c(c1)c(Cc1ccc(C(=O)NS(=O)(=O)c3ccccc3C)cc1OC)cn2C (stereo not drawn) | 10 |  |  |  |  |  |
| COc1cc(C(=O)NS(=O)(=O)c2ccccc2C)ccc1Cc1cn(C)c2ccc(C(=O)NCCc3ccccc3)cc12 | 79.4 |  |  |  |  |  |
| CCC(CC)CNC(=O)c1ccc2c(c1)c(Cc1ccc(C(=O)NS(=O)(=O)c3ccccc3C)cc1OC)cn2CC | 1 | 9.5 |  | 0.07 | 5.3 | Cmax [11]: 540 ng/mL; bioavailability [12]: 5.1%; AUC [13]: 207 ng·h/mL; Cmax [14]: 92 ng/mL; bioavailability [15]: 28.1%; AUC (Rattus norvegicus [16]): 4070 ng/h/mL; Ratio [4]: 81 |
| COc1cc(C(=O)NS(=O)(=O)c2ccccc2C)ccc1Cn1cc(C)c2ccc(C(=O)NCC3CCCC3)cc21 | 10 | 8.9 |  | 1.62 | ~30 | Ratio [4]: ~20 |
| CCCCCCC(C)CNC(=O)c1ccc2c(c1)c(Cc1ccc(C(=O)NS(=O)(=O)c3ccccc3C)cc1OC)cn2C (stereo not drawn) | 7.94 | 7.5 |  |  |  |  |
| CCC(CC)CNC(=O)c1ccc2c(c1)c(Cc1ccc(C(=O)NS(=O)(=O)c3ccccc3C)cc1OC)cn2C1CCCC1 | 2.51 |  |  |  |  |  |
| CCCn1cc(Cc2ccc(C(=O)O)cc2OC)c2cc(C(=O)NCC(C)C)ccc21 |  |  | 2510 |  |  |  |
| COc1cc(C(=O)NS(=O)(=O)c2ccccc2C)ccc1Cn1cc(C)c2ccc(NC(=O)CC3CCCC3)cc21 |  | 9.3 |  |  | 0.3 |  |
| CCC(CC)CNC(=O)c1ccc2c(c1)c(Cc1ccc(C(=O)NS(=O)(=O)c3ccccc3C)cc1OC)cn2C(C)C | 0.501 | 8.8 |  | 0.02 | 4.7 | Ratio [4]: 300 |
| CCCCN(CCCC)C(=O)c1ccc2c(c1)c(Cc1ccc(C(=O)NS(=O)(=O)c3ccccc3C)cc1OC)cn2C | 79.4 |  |  |  |  |  |
| CCc1cn(Cc2ccc(C(=O)NS(=O)(=O)c3ccccc3C)cc2OC)c2cc(C(=O)NCC(CC)CC)ccc12 | 3.16 | 8.2 |  |  |  |  |
| CCCn1cc(Cc2ccc(C(=O)NS(=O)(=O)c3ccccc3C)cc2OC)c2cc(C(=O)NCC(C)C)ccc21 | 2 | 9.1 |  | 0.07 | 31 | Ratio [4]: 456 |
| CCCn1cc(Cc2ccc(C(=O)NS(=O)(=O)c3ccccc3C)cc2OC)c2cc(C(=O)NCC(CC)CC)ccc21 | 0.794 | 8.9 |  | 0.04 | 5.6 | Ratio [4]: 137 |
| CCC(CC)CNC(=O)c1ccc2c(C)cn(Cc3ccc(C(=O)NS(=O)(=O)c4ccccc4C)cc3OC)c2c1 | 2.51 | 8.4 |  |  |  |  |
| CCC(CC)CNC(=O)c1ccc2c(c1)c(Cc1ccc(C(=O)NS(=O)(=O)c3ccccc3C)cc1OC)cn2Cc1ccccc1 | 1.26 | 8.3 |  |  |  |  |
| CCC(CC)CNC(=O)c1ccc2ccn(Cc3ccc(C(=O)NS(=O)(=O)c4ccccc4C)cc3OC)c2c1 | 12.6 |  |  |  |  |  |
| C/C=C\c1cn(Cc2ccc(C(=O)NS(=O)(=O)c3ccccc3C)cc2OC)c2cc(C(=O)NCC(CC)CC)ccc12 |  |  | 50.1 |  |  |  |
| C=CCn1cc(Cc2ccc(C(=O)NS(=O)(=O)c3ccccc3C)cc2OC)c2cc(C(=O)NCC3CCCC3)ccc21 | 0.398 | 8.3 |  | 0.03 | 9.9 |  |

Second part, led by results:

| Ki [1] [nM] | pKB [2] | Ki [5] [nM] | SMILES | ED50 (Cavia porcellus [3]) [µmol/kg] | ED50 (Cavia porcellus [6]) [µmol/kg] | other results |
| --- | --- | --- | --- | --- | --- | --- |
| 3.16 | 8.4 |  | COc1cc(C(=O)NS(=O)(=O)c2ccccc2C)ccc1Cc1cn(C)c2ccc(C(=O)NCC3CCCC3)cc12 | 0.69 |  | Ratio [4]: 28 |
| 126 |  |  | CCCCC(CC)NC(=O)c1ccc2c(c1)c(Cc1ccc(C(=O)NS(=O)(=O)c3ccccc3C)cc1OC)cn2C (stereo not drawn) |  |  |  |
|  | 8 | 2 | CCC(CC)CNC(=O)c1ccc2c(c1)c(Cc1ccc(C(=O)NS(=O)(=O)c3ccccc3C)cc1OC)cn2C | 1.09 | 14.7 | AUC (Rattus norvegicus [7]): 5740 ng·h/mL; Cmax [8]: 410 ng/mL; Ratio [4]: 14 |
| 0.316 | 8.7 |  | CCCn1cc(Cc2ccc(C(=O)NS(=O)(=O)c3ccccc3C)cc2OC)c2cc(C(=O)NCC3CCCC3)ccc21 | 0.03 | 4.8 | Cmax (Rattus norvegicus [9]): 106 ng/mL; AUC (Rattus norvegicus [10]): 1610 ng·h/mL; Ratio [4]: 179 |
| 100 |  |  | COc1cc(C(=O)NS(=O)(=O)c2ccccc2C)ccc1Cc1cn(C)c2ccc(C(=O)NC3CCCCC3)cc12 |  |  |  |
| 100 |  |  | CCCC1CCN(C(=O)c2ccc3c(c2)c(Cc2ccc(C(=O)NS(=O)(=O)c4ccccc4C)cc2OC)cn3C)CC1 |  |  |  |
|  | 9.7 |  | COc1cc(C(=O)NS(=O)(=O)c2ccccc2C)ccc1Cc1cn(C)c2ccc(NC(=O)CC3CCCC3)cc12 | 0.02 | 0.41 | Ratio [4]: 22 |
| 5.01 | 8.7 |  | CCC(C)CNC(=O)c1ccc2c(c1)c(Cc1ccc(C(=O)NS(=O)(=O)c3ccccc3C)cc1OC)cn2C (stereo not drawn) | 1.39 | 20 | Ratio [4]: 14 |
| 15.8 | 7.5 |  | COc1cc(C(=O)NS(=O)(=O)c2ccccc2C)ccc1Cc1cn(C)c2ccc(C(=O)NCC(C)(C)C)cc12 |  |  |  |
|  | 8.6 | 6.31 | COc1cc(C(=O)NS(=O)(=O)c2ccccc2C)ccc1Cc1cn(C)c2ccc(C(=O)NCC(C)C)cc12 |  | > 30 |  |
| 63.1 |  |  | COc1cc(C(=O)NS(=O)(=O)c2ccccc2C)ccc1Cc1cn(C)c2ccc(C(=O)N(C)CC(C)C)cc12 |  |  |  |
| 6.31 | 8.1 |  | CCCCC(CC)CNC(=O)c1ccc2c(c1)c(Cc1ccc(C(=O)NS(=O)(=O)c3ccccc3C)cc1OC)cn2C (stereo not drawn) | 0.28 | 8.06 | Ratio [4]: 29 |
| 6.31 | 8.5 |  | CCCC(C)CNC(=O)c1ccc2c(c1)c(Cc1ccc(C(=O)NS(=O)(=O)c3ccccc3C)cc1OC)cn2C (stereo not drawn) |  |  |  |
| 15.8 |  |  | COc1cc(C(=O)NS(=O)(=O)c2ccccc2C)ccc1Cc1cn(C)c2ccc(C(=O)NCCC(C)C)cc12 |  |  |  |
